# Test results taken from ChEMBL document CHEMBL1250492, “Development of isoniazid-NAD truncated adducts embedding a lipophilic fragment as potential bi-substrate InhA inhibitors and antimycobacterial agents” (Eur J Med Chem, 2010).
# Several values for one entry are separate records, joined by “and”; a condition that tells them apart may be missing. Equal entries are not always repeated.
# Columns and labels:
# [1] = target: T1, Enoyl-[acyl-carrier-protein] reductase [NADH] (Mycobacterium tuberculosis) (UniProt P9WGR1); test: Inhibition of Mycobacterium tuberculosis InhA expressed in Escherichia coli at 100 uM after 5 mins
# T1 sequence (whole entry): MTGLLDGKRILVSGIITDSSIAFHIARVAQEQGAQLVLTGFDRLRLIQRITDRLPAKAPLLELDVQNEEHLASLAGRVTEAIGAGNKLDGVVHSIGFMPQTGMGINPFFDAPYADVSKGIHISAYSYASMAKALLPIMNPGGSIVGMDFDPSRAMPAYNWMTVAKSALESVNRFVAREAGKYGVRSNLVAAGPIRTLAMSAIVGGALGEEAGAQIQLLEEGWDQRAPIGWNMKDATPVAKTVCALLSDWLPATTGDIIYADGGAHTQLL
# Procedure, shortened: (§1)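 Recombinant M. tuberculosis InhA, E. coli-expressed and purified, at 70 nM. Pre-incubated with compound for 5 min or 2 h in 30 mM PIPES, 150 mM NaCl, pH 6.8, 25 °C, with 0.5% final DMSO. The reaction was started with trans-2-decenoyl-CoA plus NADH and followed by NADH oxidation at 340 nm, 25 °C. Initial rates were compared with a ligand-free control, giving % inhibition. Run in triplicate.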
# [2] = test system: Mycolicibacterium smegmatis; test: Antimycobacterial activity against Mycobacterium smegmatis after 24 hrs by MTT assay; assay type: functional, organism-based
# Procedure, shortened: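 MTT (1 mg/ml solution) was then added for a further 24 h, followed by DMF:20% SDS (1:2) solubilization and A570 reading. MIC is the lowest concentration blocking visible growth, and IC50 was fitted by non-linear regression. DMSO stocks were at 100× the top concentration. Isoniazid served as positive control.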
# [3] = test system: Mycobacterium tuberculosis; test: Antimycobacterial activity against Mycobacterium tuberculosis after 24 hrs by MTT assay; assay type: functional, organism-based
# Procedure, shortened: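 MTT was then added for a further 24 h, followed by DMF:20% SDS (1:2) solubilisation and A570 read-out. MIC was the lowest concentration stopping visible growth versus untreated bacilli. IC50 came from non-linear regression. DMSO stocks were at 100× the top concentration.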
# [4] = target: T1, Enoyl-[acyl-carrier-protein] reductase [NADH] (Mycobacterium tuberculosis); test: Inhibition of Mycobacterium tuberculosis InhA expressed in Escherichia coli at 100 uM after 2 hrs; procedure, shortened: as §1
# [5] = target: T1, Enoyl-[acyl-carrier-protein] reductase [NADH] (Mycobacterium tuberculosis); test: Inhibition of Mycobacterium tuberculosis InhA expressed in Escherichia coli at 10 uM after 5 mins; procedure, shortened: as §1
# [6] = target: T1, Enoyl-[acyl-carrier-protein] reductase [NADH] (Mycobacterium tuberculosis); test: Inhibition of Mycobacterium tuberculosis InhA expressed in Escherichia coli at 10 uM after 2 hrs; procedure, shortened: as §1
# [7] = target: T1, Enoyl-[acyl-carrier-protein] reductase [NADH] (Mycobacterium tuberculosis); test: Inhibition of Mycobacterium tuberculosis InhA expressed in Escherichia coli at 1 uM after 5 mins
# [8] = target: T1, Enoyl-[acyl-carrier-protein] reductase [NADH] (Mycobacterium tuberculosis); test: Inhibition of Mycobacterium tuberculosis InhA expressed in Escherichia coli at 1 uM after 2 hrs
# [9] = target: T1, Enoyl-[acyl-carrier-protein] reductase [NADH] (Mycobacterium tuberculosis); test: Inhibition of Mycobacterium tuberculosis InhA expressed in Escherichia coli at 20 uM after 5 mins; procedure, shortened: as §1
# [10] = target: T1, Enoyl-[acyl-carrier-protein] reductase [NADH] (Mycobacterium tuberculosis); test: Inhibition of Mycobacterium tuberculosis InhA expressed in Escherichia coli at 20 uM after 2 hrs; procedure, shortened: as §1
# [11] = Mycolicibacterium smegmatis, 24 h
SMILES,inhibition [1],"IC50 [2, 11]",IC50 [2],IC50 [3],also measured
CCCCCCCCCCCCOc1cccc(C2(O)NC(=O)c3c[n+](CC(=O)OCCCO)ccc32)c1 (centres undefined),30%,–,–,–,–
O=C1NC(O)(c2cccc(O)c2)c2ccncc21 (centres undefined),17%,300 µM,–,–,–
CCCCCCCCCCCCc1cccc(C2(O)NC(=O)c3cnccc32)c1 (centres undefined),4%,47 µM,78 µM,9.8 µM,–
CCCCCCCCCCCCOc1cccc(C2(O)NC(=O)c3c[n+](CC(=O)OCC)ccc32)c1 (centres undefined),35%,–,–,–,–
O=C1NC(O)(c2cccc(Br)c2)c2ccncc21 (centres undefined),20%,> 5000 µM,–,–,–
CCCCCCCCCCCCOc1cccc(C2(O)NC(=O)c3cnccc32)c1 (centres undefined),41%,–,68 µM and 156 µM,156 µM,inhibition [4]: 80%
CCCCCCCCc1cccc(C2(O)NC(=O)c3cnccc32)c1 (centres undefined),9%,–,4.5 µM and 19.5 µM,19.5 µM,–
C=CCOc1cccc(C2(O)NC(=O)c3cnccc32)c1 (centres undefined),23%,1300 µM,–,–,–
CCCCCCCCCCCCOc1cccc(C(=O)C2C=CN(CC(=O)OCC)C=C2C(N)=O)c1 (centres undefined),6%,–,–,–,–
CCCCCCCCCc1ccc(-c2cccc(C3(O)NC(=O)c4cnccc43)c2)cc1 (centres undefined),17%,1800 µM,–,–,–
CCCCCCCCCCCCc1cccc(C(=O)C2C=CN(CC(=O)OCC)C=C2C(N)=O)c1 (centres undefined),–,5.3 µM,9.8 µM,9.8 µM,inhibition [5]: 25%
CCCCCCCCCCCCOc1cccc(C(=O)C2C=CN(CC(=O)OCCCO)C=C2C(N)=O)c1 (centres undefined),3%,–,–,–,–
NNC(=O)c1ccncc1 [ISONIAZID],–,–,7.8 µM and 39 µM,< 0.3 µM,–
NC(=O)C1=CN([C@@H]2O[C@H](COP(=O)(O)OP(=O)(O)OC[C@H]3O[C@@H](n4cnc5c(N)ncnc54)[C@H](O)[C@@H]3O)[C@@H](O)[C@H]2O)C=C[C@@H]1C(=O)c1ccncc1,–,–,–,–,inhibition [6]: 97%; inhibition [5]: 92%; inhibition [7]: 67%; inhibition [8]: 87%
CCCCCCCCCCCCc1cccc(C2(O)NC(=O)c3c[n+](CC(=O)OCC)ccc32)c1 (centres undefined),91%,–,3.2 µM and 9.8 µM,39 µM,inhibition [9]: 40%; inhibition [5]: 19%; inhibition [10]: 28%
